This series can be described thus: Toxicity liver stage against HepG2, at 10uM. Further details: test concentration 10 uM, cell line HepG2-A16-CD81EGFP. Type of series: cell-based. The conditions noted are these: human, HepG2-A16-CD81EGFP cells; read-out: INHIBITION
Summed up: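 Uninfected HepG2-A16-CD81EGFP cells, 3 × 10^3 per well, 1536-well, plated on prespotted compound at 10 μM final, parasite-free screening media added to match infected plates; puromycin 10 μM positive, DMSO 0.5% negative; run in parallel with 48 h PbLuc assay at 37 °C, 5% CO2; viability by CellTiter-Glo luminescence, normalized to controls.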
As for `CC(=O)N[C@@H]1CN(CC(=O)NCc2ccccc2C)C[C@H]1C(C)C`, the cytotoxicity at 10 µM turned out to be 4.25%.
For `Cc1oncc1C(=O)N1CC[C@H]2[C@H](C[C@@H](CN3CCCC3)N2C)C1`, the cytotoxicity at 10 µM was found to be 0.286%.
On to `O=S(=O)(Nc1cnn(C2CCOCC2)c1)c1ccc(F)c(F)c1`, for which the cytotoxicity at 10 µM is 6.04%.
Turning to `Cc1nc(C)n(C2CCCN(C(=O)c3csc(C(C)C)n3)C2)n1` (stereo unspecified), the cytotoxicity at 10 µM is -1.72%.
As for `COCCn1cc(C(=O)N2CCCC2c2ccncc2)c2ccccc21` (stereo unspecified), the figure is 10.7%.
On to `COC1CCN(C(=O)Cc2csc(-c3ncccn3)n2)CC1`, for which the cytotoxicity at 10 µM was -12.6%.
On to `COC(=O)c1ccc(NC(C)c2ccc3c(c2)CCC(=O)N3)nn1` (stereo unspecified), for which the cytotoxicity at 10 µM worked out at 2.52%.
As for `Cc1noc(C)c1C1CCCN1CCC(=O)N1CCc2ccccc2C1` (stereo unspecified), the figure is 2.39%; as for `CC(C)NC(=O)NCc1ccc(C(=O)NC(C)Cn2cccn2)cc1` (stereo unspecified), -1.46%.
As for `CC(C)n1nnnc1-c1ccc(NC(=O)CC(F)(F)F)cc1F`, the figure is 6.62%.
Then `Cc1cccc(C(=O)NCC2CCS(=O)(=O)C2)n1` (stereo unspecified), with -6.21%; and `O=C(Cc1ccc2c(c1)OCO2)N[C@@H]1CCNC[C@H]1O`, with 0.635%; and `Cc1n[nH]c2c1C(c1ccc(Cl)cc1)SCC(=O)N2` (stereo unspecified), with 19.2%.
For `CCc1nc(C2CCCN(C(=O)C3=NN(CC)C(=O)CC3)C2)no1` (stereo unspecified), the cytotoxicity at 10 µM was -9.28%.
Then `CN1CCC(c2nnc3n2CCN(S(=O)(=O)c2ccccc2Cl)C3)CC1`, with 2.58%; and `C[S+]([O-])CCNC(=O)N1CCSC2(CCCCC2)C1` (stereo unspecified), with -0.363%.
Turning to `Cc1ccc(CNC(=O)NCc2ccco2)s1`, the cytotoxicity at 10 µM came out at 3.47%.
Then `CC(C)CC(=O)N1CCCC1c1ccsc1` (stereo unspecified), with 2.96%; and `Cc1cc(C)n(CC2CCCN2CC(=O)N(C)Cc2cnn(C)c2)n1` (stereo unspecified), with -5.85%.
Then `Cn1cccc1C(=O)N1CC[C@H]2[C@H]1CCN2CC1CC1`, with -3.86%; and `CC(C)n1nccc1NC(=O)CN1CCc2sccc2C1`, with 0.583%.
As for `CCCc1cc(C(=O)N2CCC3(CC2)CN(CCN(C)C)C(=O)O3)no1`, the figure is 14.1%; as for `O=C(CN(Cc1cccs1)C1CCS(=O)(=O)C1)NCC1CCCCC1` (stereo unspecified), 0.611%.
For `O=S(=O)(CCN1CCCCC1Cn1cncn1)c1ccccc1` (stereo unspecified), the cytotoxicity at 10 µM worked out at 10.4%.
For the compound `Cc1ccc(CNC(=O)CN2CCOC(Cn3cncn3)C2)s1` (stereo unspecified), the cytotoxicity at 10 µM is -8.45%.
Then `Cc1ccsc1CNCC1CCCN1c1cccnn1` (stereo unspecified), with -4.48%; and `CC(C)C(=O)N1CCC(C)(c2cc[nH]n2)CC1`, with 1.96%; and `CCn1cc(S(=O)(=O)NCC(OC)c2ccccc2)cn1` (stereo unspecified), with 1.64%.
As for `COc1ccccc1CNC(=O)Cn1ncc2c1c(C)nn2C`, the cytotoxicity at 10 µM is 10.6%.
As for `CCc1nc(C2CCCN(C(=O)c3ccccc3Cl)C2)no1` (stereo unspecified), the figure is -5.43%; as for `CCC(O)CN1CCN(C(=O)c2ccnc(N(C)C)c2)CC1` (stereo unspecified), -7.87%.
For the compound `CN(CCc1cccs1)CCc1nccs1`, the cytotoxicity at 10 µM was -5.81%.
As for `O=C(NC1CCC1)[C@H]1CCS(=O)(=O)[C@@H]2CN(CCc3ccccc3)C[C@H]12`, the figure is -3.06%.
Take `CN(C)C(=O)c1nn(C)c2c1CN(Cc1cccs1)C2`: the cytotoxicity at 10 µM was 4.9%.
As for `O=C(c1ccncc1)N1CC[C@@H](O)[C@@H](O)[C@H](N2CCC(F)(F)CC2)C1`, the figure is -10%; as for `COc1cc(CNCC(O)c2ccc(C)cc2)cc2c1OCO2` (stereo unspecified), -0.282%.
Then `Cc1nn(C)c(C)c1C1CCCN1C(=O)CCc1ccco1` (stereo unspecified), with -21.5%.
As for `O=C1N(c2cncnc2)CCC12CCCN(Cc1ccccn1)C2` (stereo unspecified), the figure is -9.35%.
For the compound `Cn1cnnc1CN1CCC2(CCCN(C3CCCCC3)C2=O)C1` (stereo unspecified), the cytotoxicity at 10 µM was -117%.
Then `CC(NC(=O)Nc1nncs1)C(=O)NC1CCCC1` (stereo unspecified), with -5.36%; and `Cn1ccnc1CN1CCN(CCOc2cccc(C#N)c2)CC1`, with -18%; and `O=C(c1ccncc1)N1CCC(O)(Cn2ccc3ccncc32)CC1`, with 1.93%.
Consider `COc1ccc(CC(=O)N2CCCC(n3cc(C)cn3)C2)cc1F` (stereo unspecified), for which the cytotoxicity at 10 µM is 1.88%.
As for `CCS(=O)(=O)N1CCN(c2cc(-n3cnc(C)c3C)nc(C)n2)CC1`, the figure is 0.599%.
Then `Cc1noc(C)c1CCNc1nccc(CCC(F)(F)F)n1`, with -158%.
Then `NC(=O)c1cnc(-c2ccccc2)nc1CCNC(=O)CN1CCCC1`, with -1.25%; and `Cc1noc(C2CCN(C(=O)Nc3ccc(N(C)C)nc3)CC2)n1`, with -3.45%.
As to `COCCN(C)C(C(=O)O)c1ccc(F)c(Cl)c1` (stereo unspecified), the cytotoxicity at 10 µM came to 12.2%.
Then `COC[C@@H]1CCC[C@]12CN(S(=O)(=O)c1cn(C)cn1)CCO2`, with 4.06%.
As for `Cc1ccccc1C(=O)NCC(=O)NCc1ccccn1`, the figure is -11.9%.
As for `CN(C(=O)c1ccc(NC(=O)c2cc[nH]n2)cc1)C1CCCCC1`, the figure is -2.98%; as for `COc1cccc2sc(N3CCN(C(=O)c4cc(C)on4)CC3)nc12`, 6.21%.
On to `COc1ccc(CN2CCC(CO)(Cc3ccc(Cl)cc3)CC2)c(O)c1`, for which the cytotoxicity at 10 µM was -134%.
As for `O=C(CCc1cccc(F)c1F)N1CCN(Cc2ccco2)CC1`, the figure is -11.5%; as for `COC1(CNS(=O)(=O)c2ccccc2Cl)CCSC1` (stereo unspecified), -7.48%.
Then `CCCOc1cc(CNC(=O)Nc2ccc(C)cc2)ccn1`, with 2.99%; and `COCCN1CCC(c2cncc(-c3ccccc3C)n2)CC1`, with -15.1%.
`CC(C)(C)C(=O)N1CC[C@@H]2[C@H](CC1)N(S(C)(=O)=O)CCS2(=O)=O`: the cytotoxicity at 10 µM was 0.64%.
Then `Cc1cnn(CC2CCCCN2C(=O)c2ccc3[nH]cnc3c2)c1` (stereo unspecified), with -9.75%.
As for `O=C(NCC1CCC(c2nnc(-c3cccnc3)o2)CC1)C1CC1` (stereo unspecified), the figure is 3.15%; as for `C[C@H](c1ccc(F)cc1)n1c(C2CCN(C)CC2)n[nH]c1=O`, 9.93%.
`Cc1c(NC(=O)c2ccc(Br)cc2)c(C(=O)N(C)C)nn1C`: the cytotoxicity at 10 µM came to 3.65%.
Then `COCc1ccc(C(=O)N2CCN(CC3CC3)[C@@H]3CS(=O)(=O)C[C@@H]32)o1`, with -15.5%; and `O=C(Nc1nccs1)N1CCCC(N2CCNC2=O)C1` (stereo unspecified), with -20.7%; and `Cc1cc(C(=O)N2CCNC(c3ccccc3)C2)c2ccc(F)cc2n1` (stereo unspecified), with 3.09%.
`Cc1nsc(NCc2ccc(S(=O)(=O)N(C)C(C)C)cc2)n1`: the cytotoxicity at 10 µM amounted to 16.2%.
Then `Cc1nc(CNC(=O)Nc2ccc(N(C)C)nc2)sc1C`, with -0.222%; and `CNC(=O)C1(N2CCC[C@H]2C(=O)NC2CC2)CCCCC1`, with -1.69%.
Then `CC(=O)N1CCC1c1cc(N2CCSCC2)nc(C)n1` (stereo unspecified), with 6.53%; and `Cc1ccc(CN2CCOC3(COCCN(S(C)(=O)=O)C3)C2)s1` (stereo unspecified), with 10.8%.
Then `CCn1nnc(NCc2cc(Br)cc(Br)c2OC)n1`, with 13.3%; and `CC(C)CC(=O)N1CC[C@H]2C[C@H](c3nccs3)O[C@@H]2C1`, with -0.966%; and `CC(C)c1nnc(CN(C)C(c2ccccc2)c2ccc(F)cc2)o1` (stereo unspecified), with 15.5%.
For the compound `CNc1cc(C)nc(C2COCCN2CCc2ccccc2)n1` (stereo unspecified), the cytotoxicity at 10 µM was 2.52%.
Then `CC(C)c1cc(=O)[nH]c(-c2ccccc2CN2CCC(C)(C)C2)n1`, with -42%; and `Cc1ccc(C(=O)N2CCC3(CC2)COC(COc2ccccn2)C3)o1` (stereo unspecified), with -0.954%; and `COc1cccc(OCC(=O)N(C)c2cccnc2N(C)C)c1`, with 0.102%.
Then `CCN1C(=O)COC[C@@H]1[C@H](O)c1ccc(NC(=O)COC)cc1`, with 1.73%; and `Cc1ccccc1C(CC(=O)NCc1nnc(N)s1)c1ccccc1` (stereo unspecified), with 13.6%; and `COCC1CN(Cc2ccc(C)s2)Cc2nnn(C)c21` (stereo unspecified), with 5.17%.
As for `Cn1ccnc1NC[C@@H]1CCC[C@@H]2CN(Cc3cccnc3)C[C@@H]21`, the figure is 5.55%.
Take `CNC(=O)CS(=O)(=O)C1CCN(S(=O)(=O)c2cccnc2)CC1`: the cytotoxicity at 10 µM is -1.68%.
Then `CCS(=O)(=O)N1CCCC(Cc2cnccn2)C1` (stereo unspecified), with -10.3%; and `COCCN1CC[C@]2(CN(Cc3ccccn3)C[C@H]2C)C1=O`, with 8.86%.
As for `CN(C)C(C(=O)NCC1(Cn2cccn2)CC1)c1ccc(F)cc1` (stereo unspecified), the figure is 3.65%.
Then `Cc1noc(C2CCN(C(=O)c3cc(Br)ccc3F)CC2)n1`, with -6.14%; and `O=C1NCC2(CCC(C(=O)N3CCCC(O)C3)CC2)Oc2ccccc21` (stereo unspecified), with -24.1%; and `CC(C)C(=O)N1CCN(C(=O)N(C)C)CC2(CC(=O)N(C)C2)C1` (stereo unspecified), with -21%.
As to `COc1ccc(OC)c(C2CCN(C(=O)C3CCN(C(C)C)CC3)C2)c1` (stereo unspecified), the cytotoxicity at 10 µM is -7.49%.
Then `Cc1cc(C(=O)N(C)CCN(C)C(=O)OC(C)(C)C)oc1C`, with 3.51%; and `Cc1cc(CNC(=O)c2ccno2)c(C)o1`, with -6.39%.
Then `CN(C)c1ncc2c(c1C(=O)O)CCN(Cc1ccco1)C2`, with 3.57%; and `COc1ncnc(N)c1CNCc1ccccc1-n1cccn1`, with -24.4%.
Then `COCc1ccc(C(=O)NCCCNc2ccc(C(F)(F)F)cn2)cc1`, with 2.13%.
In the case of `Cc1ccc(N2Cc3cnn(C)c3C(COCC3CC3)C2)nn1` (stereo unspecified), the cytotoxicity at 10 µM turned out to be 3.28%.
As for `Cc1ncsc1C(=O)N1CCCC(c2noc(C(C)C)n2)C1` (stereo unspecified), the figure is -2.04%.

The record behind these values is ChEMBL document CHEMBL4513216, “Probing the Open Global Health Chemical Diversity Library for Multistage-Active Starting Points for Next-Generation Antimalarials” (ACS Infect Dis, 2020).
